# Measured values published in ChEMBL document CHEMBL2176886, “Anti-AIDS agents 90. novel C-28 modified bevirimat analogues as potent HIV maturation inhibitors” (J Med Chem, 2012).
# Calls of active or inactive are those of the source. The calls are words filed in the database; no cut-off is given here.
# What was measured:
# [1] = test system: Human immunodeficiency virus 1; test: Antiviral activity against HIV1 NL4-3 infected in human MT4 cells assessed as p24 antigen level at 10 uM after 4 days by ELISA; type: functional, organism-based
# [2] = test system: Human immunodeficiency virus 1; test: Antiviral activity against HIV1 infected in human TZM-bl cells assessed as reduction of viral entry after 48 hrs by luciferase reporter gene assay; type: functional, organism-based
# Method in brief: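 Single-round infection of TZM-bl cells (HeLa clone expressing CD4/CCR5 with HIV-1 LTR-driven firefly luciferase) with HIV-1 at 200 TCID50 mixed with test samples. After 48 h, medium was replaced with Bright-Glo reagent and luminescence read. IC50 is the concentration giving 50% RLU reduction versus virus-control wells after background subtraction.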
# [3] = test system: Human immunodeficiency virus 1; test: Antiviral activity against HIV1 infected in human TZM-bl cells assessed as reduction of viral […] after 48 hrs by luciferase reporter gene assay; type: functional, organism-based
# Method in brief: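 Single-round infection of TZM-bl cells (HeLa clone expressing CD4 and CCR5, HIV-1 LTR-driven firefly luciferase) with HIV-1 at 200 TCID50 mixed with samples. Luminescence read after 48 h. IC50 is the concentration giving 50% lower RLU than virus control wells, after subtracting background RLU.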
# [4] = test system: Human immunodeficiency virus 1; test: Ratio of bevirimat IC50 to compound IC50 for HIV1 NL4-3 infected in human MT4 cells; type: functional
# Method in brief: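 MT-4 cells were infected with HIV-1 NL4-3 at MOI 0.01. Day-4 supernatant p24 was measured by ELISA. IC50 is the concentration giving 50% inhibition of replication, from averages of at least three separate experiments. The ratio divides the bevirimat IC50 by the compound IC50, both from this assay.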
# [5] = Therapeutic index, ratio of CC50 for human MT4 cells to IC50 for HIV-1 NL4-3; type: cell-based; conditions: read-out: Ratio CC50/IC50
# Method in brief: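 TI calculated as CC50 (mock-infected MT-4 growth, 2 days) divided by IC50 (HIV-1 NL4-3 replication in MT-4 cells, p24 ELISA at day 4).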
# [6] = test system: Human immunodeficiency virus 1; test: Antiviral activity against HIV1 NL4-3 infected in human MT4 cells assessed as p24 antigen level after 4 days by ELISA; type: functional, organism-based; conditions: Human immunodeficiency virus 1, NL4-3, MT4, 96 h
# Method in brief: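 MT-4 cells infected with HIV-1 NL4-3 variants at MOI 0.01; supernatants harvested day 4 post-infection for p24 antigen capture ELISA. IC50 is the concentration inhibiting replication by 50%; values are averages of at least three separate experiments.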
# MT4 = test: Cytotoxicity against human MT4 cells after 2 days; type: cell-based; conditions: mt4, 48 h
# Liver microsomes = test: Half life in human liver microsomes at 1 uM; type: ADME, Microsome
# Method in brief: (§1)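 Pooled human liver microsomes at 0.1 mg/mL in 0.1 M potassium phosphate pH 7.4 with 5 mM MgCl2. Compound at 1 μM final; reaction started with 1.0 mM NADPH (final) at 37 °C, duplicate incubations. Quenched with ice-cold acetonitrile at 0, 5, 15, 30, 60 min. Parent measured by LC-ESI-MS (SIM), remaining percentage relative to 0 min. t1/2 = 0.693/k from log-linear slope.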
# [7] = Metabolic stability in human liver microsomes assessed as compound remaining at 1 uM after 60 mins by HPLC-MS analysis; type: ADME, Microsome; conditions: read-out: Stability; method in brief: as §1
# Homo sapiens = species on record: Homo sapiens; test: Elimination half life in human; type: ADME, organism-based; conditions: in vivo
SMILES,Activity [1],Activity [2],Activity [3],Ratio IC50 [4],selectivity ratio [5],IC50 [6],CC50 (MT4),t1/2 (Liver microsomes),"remaining at 1 h, 1 µM [7]",beta t1/2 (Homo sapiens)
C=C(C)[C@@H]1CC[C@]2(C(=O)OCCC)CC[C@]3(C)[C@H](CC[C@@H]4[C@@]5(C)CC[C@H](O)C(C)(C)[C@@H]5CC[C@]43C)[C@@H]12,inactive,inactive,Active,,,,,,,
C=C(C)[C@@H]1CC[C@]2(C(=O)OCOCCOC)CC[C@]3(C)[C@H](CC[C@@H]4[C@@]5(C)CC[C@H](OC(=O)CC(C)(C)C(=O)O)C(C)(C)[C@@H]5CC[C@]43C)[C@@H]12,,inactive,Active,2,261,0.046 µM,12.1 µM,,,
C=C(C)[C@@H]1CC[C@]2(C(=O)N3CCC(CCCC(=O)NCCN4CCOCC4)CC3)CC[C@]3(C)[C@H](CC[C@@H]4[C@@]5(C)CC[C@H](OC(=O)CC(C)(C)C(=O)O)C(C)(C)[C@@H]5CC[C@]43C)[C@@H]12,,inactive,,3,286,0.035 µM,10 µM,,,
C=C(C)[C@@H]1CC[C@]2(C(=O)OCCCCCC)CC[C@]3(C)[C@H](CC[C@@H]4[C@@]5(C)CC[C@H](OC(=O)CC(C)(C)C(=O)O)C(C)(C)[C@@H]5CC[C@]43C)[C@@H]12,,inactive,Active,,8.3,1.8 µM,14.8 µM,,,
C=C(C)[C@@H]1CC[C@]2(C(=O)OCCC)CC[C@]3(C)[C@H](CC[C@@H]4[C@@]5(C)CC[C@H](OC(=O)CC(C)(C)C(=O)O)C(C)(C)[C@@H]5CC[C@]43C)[C@@H]12,,inactive,Active,,118,0.088 µM,10.4 µM,,,
C=C(C)[C@@H]1CC[C@]2(C(=O)OCCCCCC(=O)OCC)CC[C@]3(C)[C@H](CC[C@@H]4[C@@]5(C)CC[C@H](OC(=O)CC(C)(C)C(=O)O)C(C)(C)[C@@H]5CC[C@]43C)[C@@H]12,,inactive,Active,,154,0.056 µM,8.6 µM,,,
C=C(C)[C@@H]1CC[C@]2(C(=O)N3CCC(CCCC(=O)NCCCN4CCOCC4)CC3)CC[C@]3(C)[C@H](CC[C@@H]4[C@@]5(C)CC[C@H](OC(=O)CC(C)(C)C(=O)O)C(C)(C)[C@@H]5CC[C@]43C)[C@@H]12,,inactive,,3,321,0.031 µM,10 µM,,,
C=C(C)[C@@H]1CC[C@]2(C(=O)N3CCN(CCCCC(=O)O)CC3)CC[C@]3(C)[C@H](CC[C@@H]4[C@@]5(C)CC[C@H](OC(=O)CC(C)(C)C(=O)O)C(C)(C)[C@@H]5CC[C@]43C)[C@@H]12,,inactive,Active,15,2240,0.0059 µM,13.2 µM,5.45 h,86.2%,
C=C(C)[C@@H]1CC[C@]2(C(=O)O)CC[C@]3(C)[C@H](CC[C@@H]4[C@@]5(C)CC[C@H](OC(=O)CC(C)(C)C(=O)O)C(C)(C)[C@@H]5CC[C@]43C)[C@@H]12 [BEVIRIMAT],,inactive,,,171,0.087 µM,14.2 µM,,,56.3 h
C=C(C)[C@@H]1CC[C@]2(C(=O)OCCCCCC)CC[C@]3(C)[C@H](CC[C@@H]4[C@@]5(C)CC[C@H](O)C(C)(C)[C@@H]5CC[C@]43C)[C@@H]12,inactive,inactive,Active,,,,,,,
C=C(C)[C@@H]1CC[C@]2(C(=O)N3CCN(CCCC(=O)O)CC3)CC[C@]3(C)[C@H](CC[C@@H]4[C@@]5(C)CC[C@H](OC(=O)CC(C)(C)C(=O)O)C(C)(C)[C@@H]5CC[C@]43C)[C@@H]12,,inactive,,7.9,1180,0.011 µM,13 µM,,,
